Experiments:
Assay type in all cases: functional
Cavia porcellus [1] = species: Cavia porcellus; experiment: Percent inhibition of SRS-A release in vitro at a dose of 10 uM in guinea pig
How it was run: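 Male Hartley guinea pigs were sensitized with ovalbumin (5 mg ip + 5 mg sc on day 1, 5 mg ip on day 4). About 400 mg chopped lung was preincubated with compound for 12 min at 37 °C in Tyrode's with 10 mM cysteine, then challenged with 20 μg/mL ovalbumin (final) for 0.25 h. SRS-A in ethanol-extracted supernatant was bioassayed on mepyramine-treated ileum against a rat SRS-A standard. Results are % inhibition versus vehicle, from 3-4 lungs.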

Cavia porcellus [2] = experiment: Percent inhibition of bronchospasm in vivo at a dose of 12.5 mg/kg in guinea pig; details: Bronchiole
How it was run: (§1)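 Guinea pigs were sensitized with ovalbumin and used 3-4 weeks later. They were fasted and anesthetized with dialurethane ip. Compounds were given orally 2 h before challenge. Propranolol 1 mg/kg, indomethacin 5 mg/kg and mepyramine 2 mg/kg were given iv 15 min before a 0.5 min aerosol of 0.5% ovalbumin through the tracheal cannula. The rise in inflation pressure measured bronchoconstriction. Results are % inhibition, 4-5 animals per group.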

Cavia porcellus [3] = experiment: Percent inhibition of bronchospasm in vivo at a dose of 25 mg/kg in guinea pig; details: Bronchiole; how it was run: as §1

Structure (SMILES)	inhibition at 10 µM (Cavia porcellus [1]) [%]	inhibition in vivo at 12.5 mg/kg (Cavia porcellus [2]) [%]	inhibition in vivo at 25 mg/kg (Cavia porcellus [3]) [%]
C#CCOc1c(CC#C)c(=O)n(-c2ccccc2)c2ncccc12	62	0	
C=CCc1c(O)c2cccnc2n(-c2cccc(OC)c2)c1=O	56		46
CCCCc1c(O)c2cncnc2n(-c2ccccc2)c1=O	9		
CCCCc1c(O)c2cc(O)cnc2n(-c2ccccc2)c1=O	69		0
CCCCc1c(OCCCO)c2cccnc2n(-c2ccccc2)c1=O	7		
CCCCc1c(O)c2cc3c(nc2n(-c2ccccc2)c1=O)CCC3	22		
CCCCc1c(O)c2c(n(-c3ccccc3)c1=O)NCCC2	51		17
CCCCc1c(O)c2cnccc2n(-c2ccccc2)c1=O	0		
CCCCc1c(OCCN(C)C)c2cccnc2n(-c2ccccc2)c1=O	0	13	84
CCCCCCCCc1c(O)c2cccnc2n(-c2ccccc2)c1=O	51		0
CCCCc1c(O)c2cccnc2n(-c2ccc(OC)cc2)c1=O	87		51
CC(=O)Oc1c(CCC2CCCCN2C)c(=O)n(-c2ccccc2)c2ncccc12 (stereo not given)	19		
CCCCc1c(OC(C)=O)c2cccnc2n(-c2cccc(S(C)(=O)=O)c2)c1=O	20		
CCCCc1c(O)c2cccnc2n(-c2ccc(Oc3ccccc3)cc2)c1=O	54		0
CCCCc1c(O)c2cccnc2n(-c2ccccc2C)c1=O	55		9
C=CCc1c(OC(C)=O)c2cccnc2n(-c2cccc(C(F)(F)F)c2)c1=O	65		
CC(O)CCc1c(O)c2cccnc2n(-c2ccccc2)c1=O (stereo not given)	53		32
CCCCc1c(OC(C)=O)c2cccnc2n(-c2ccc(OC(C)=O)c(C(=O)O)c2)c1=O	17		
CCCCCCn1c(=O)c(CCCC)c(O)c2cccnc21	63		15
CCCCc1c(O)c2cccnc2n(-c2ccc(SC)cc2)c1=O	86		8
CCCCc1c(OCCOCC)c2cccnc2n(-c2ccccc2)c1=O	0		
CCCCc1c(O)c2nccnc2n(-c2ccccc2)c1=O	75		36

Structure (SMILES)	inhibition at 10 µM (Cavia porcellus [1]) [%]	inhibition in vivo at 12.5 mg/kg (Cavia porcellus [2]) [%]	inhibition in vivo at 25 mg/kg (Cavia porcellus [3]) [%]
CCCCc1c(OCCCN(C)C)c2cccnc2n(-c2ccccc2)c1=O	0		13
C=CCc1c(OC(C)=O)c2cccnc2n(-c2ccccc2OC)c1=O	35		
CCCCc1c(OC(C)=O)c2cccnc2n(-c2ccc(S(C)(=O)=O)cc2)c1=O	26		
CCCCc1c(O)c2cccnc2n(-c2cccc(SC)c2)c1=O	62		55
CC(C)=CCc1c(O)c2cccnc2n(-c2ccccc2)c1=O	45		
CCCCc1c(O)c2cccnc2n(-c2cc(OC)c(OC)c(OC)c2)c1=O	22		
CCCCc1c(OCC(O)CO)c2cccnc2n(-c2ccccc2)c1=O (stereo not given)	0		
CCCCc1c(O)nc2ncccc2c1O	15		
CCCCc1c(O)c2cccnc2n(-c2cccnc2)c1=O	33		
CCCCc1c(O)c2cccnc2n(-c2ccc(F)cc2)c1=O	95	0	
Cc1c(O)c2cccnc2n(-c2ccccc2)c1=O	52		33
CCCCc1c(O)c2cccnc2n(CCN(C)C)c1=O	0		
CCCCc1c(O)c2cccnc2n(-c2ccc(F)cc2F)c1=O	27		
O=c1c(CC2CCCCC2)c(O)c2cccnc2n1-c1ccccc1	30		
CCCCc1c(OC(C)=O)c2cccnc2n(-c2ccc(F)cc2)c1=O	77	34	
CCCCc1c(O)c2ccccc2n(-c2ccncc2)c1=O	31		
O=c1cc(O)c2cccnc2n1-c1ccccc1	0		
CCCCc1c(O)c2cccnc2n(-c2ccc(O)c(C(=O)O)c2)c1=O	0		
CCCCCc1c(O)c2cccnc2n(-c2ccccc2)c1=O	49		42
CCCCc1c(O)c2cccnc2n(-c2ccc3c(c2)CCC3)c1=O	55		1
CCCCOc1ccc(-n2c(=O)c(CCCC)c(O)c3cccnc32)cc1	17		
CCCCc1c(OC(C)=O)c2cccnc2n(-c2ccc(OC)cc2)c1=O	64		32

Structure (SMILES)	inhibition at 10 µM (Cavia porcellus [1]) [%]	inhibition in vivo at 12.5 mg/kg (Cavia porcellus [2]) [%]	inhibition in vivo at 25 mg/kg (Cavia porcellus [3]) [%]
CCCCc1c(O)c2ncccc2n(-c2ccccc2)c1=O	43		
CCCCc1c(O)c2ccncc2n(-c2ccccc2)c1=O	0		
CCc1c(O)c2cccnc2n(-c2ccccc2)c1=O	74	44	
CCCCc1c(OCCO)c2cccnc2n(-c2ccccc2)c1=O	86		64
C=CCOc1c(CCCC)c(=O)n(-c2ccccc2)c2ncccc12	0		
C=CCc1c(O)c2cccnc2n(-c2cccc(C(F)(F)F)c2)c1=O	50		0
C=CCc1c(OC(C)=O)c2cccnc2n(-c2cccc(OC)c2)c1=O	84	32	
C=CCCCCCCCc1c(OC(C)=O)c2cccnc2n(-c2ccccc2)c1=O	15		
CCCCc1c(O)c2cccnc2n(-c2ccc(O)c(C(=O)OCC)c2)c1=O	65	0	
CCCCc1c(O)c2cccnc2n(-c2cccc(Cl)c2C)c1=O	5		
C=CCc1c(O)c2cccnc2n(-c2ccc(OC)cc2)c1=O	3		
CC(C)=CCc1c(O)c2nccnc2n(-c2ccccc2)c1=O	69		10
CCCCc1c(O)c2cccnc2n(Cc2ccccc2)c1=O	0		
CCCCc1c(O)c2cc3c(nc2n(-c2ccccc2)c1=O)CCCC3	38		
O=c1c(-c2ccccc2)c(O)c2cccnc2n1-c1ccccc1	48		
CCCCc1c(O)c2cccnc2n(-c2ccccc2SC)c1=O	32		
CC(=O)CCc1c(O)c2cccnc2n(-c2ccccc2)c1=O	36		
CCCCc1c(O)c2cc(OC)cnc2n(-c2ccccc2)c1=O	3		
CCCCc1c(OC(C)=O)c2cccnc2n(-c2cccc(SC)c2)c1=O	57		27
CCCCc1c(O)c2cccnc2n(-c2ccc(OC)c(OC)c2)c1=O	57		0
CCCCc1c(O)c2cc(Br)cnc2n(-c2ccccc2)c1=O	73		5
CCCCc1c(OC(C)=O)c2cccnc2n(-c2ccc(SC)cc2)c1=O	38		

Structure (SMILES)	inhibition at 10 µM (Cavia porcellus [1]) [%]	inhibition in vivo at 12.5 mg/kg (Cavia porcellus [2]) [%]	inhibition in vivo at 25 mg/kg (Cavia porcellus [3]) [%]
CCCCc1c(O)c2cccnc2n(-c2ccc(OCc3ccccc3)cc2)c1=O	50		0
CCCCc1c(O)c2cccnc2n(-c2ccc(C(C)O)cc2)c1=O (stereo not given)	48		
O=c1c(CCCCc2ccccc2)c(O)c2cccnc2n1-c1ccccc1	9		
CCCCc1c(O)c2cc3ccccc3nc2n(-c2ccccc2)c1=O	0		
CCCCc1ccc(-n2c(=O)c(CCCC)c(O)c3cccnc32)cc1	50		13
CCCCc1c(OCC2COC(C)(C)O2)c2cccnc2n(-c2ccccc2)c1=O (stereo not given)	0		
O=c1c(-c2ccccn2)c(O)c2cccnc2n1-c1ccccc1	84	42	
CCCCc1c(OCC)c2cccnc2n(-c2ccccc2)c1=O	0		
CCCCc1c(O)c2cccnc2n(-c2c(C)cccc2C)c1=O	0		
CCCCc1c(=O)c2cccnc2n2c1oc1ccccc12	14		
CC1(CCc2c(O)c3cccnc3n(-c3ccccc3)c2=O)OCCO1	52		0
O=c1c(CCc2ccccn2)c(O)c2cccnc2n1-c1ccccc1	58	5	
C=CCc1c(OC(C)=O)c2cccnc2n(-c2ccc(OC)cc2)c1=O	52		42
CCCCc1c(O)c2cccnc2n(-c2ccc(O)cc2)c1=O	44		
CCCCc1c(O)c2cccnc2n(-c2ccc(C(C)=O)cc2)c1=O	37		
O=c1c(C2CCCCC2)c(O)c2cccnc2n1-c1ccccc1	66		45
C=CCc1c(OC(C)=O)c2cc(OC)cnc2n(-c2ccccc2)c1=O	0		
CCCCc1c(O)c2ccc(C)nc2n(-c2ccccc2)c1=O	21		
CCCCc1c(OC(C)=O)c2cccnc2n(-c2ccc([S+](C)[O-])cc2)c1=O (stereo not given)	11		
C#CCOc1c(CCCC)c(=O)n(-c2ccccc2)c2ncccc12	0		
CCCCc1c(OC(C)=O)c2cccnc2n(-c2cccc([S+](C)[O-])c2)c1=O (stereo not given)	28		

— ChEMBL document CHEMBL1124002, “Antiallergy agents. 1. Substituted 1,8-naphthyridin-2(1H)-ones as inhibitors of SRS-A release” (J Med Chem, 1988)
